Bioassay records deposited in PubChem by SRMLSC.
Lung fibro prol – blocks proliferation of human lung fibroblasts; 85,000 compounds, 1.1% hits; viability, % at 10 µM; LL 47 human lung fibroblast viability, ATP luminescence; hits give low values; AID 719;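 active means viability at or below 50% in the single dose screen; inactive means viability above 50%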;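 further: compound exposure lasted 72 h before the ATP readout; 100% = median luminescence of untreated cell-only wells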
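Test system: LL 47 human lung fibroblasts; Quantity: 1,150 cells/well; Buffer or medium: IMEM plus 15% FBS; Dosing: tenfold compound dosing solution, DMSO at 0.1%; Timing: overnight cell rest, 72 h compound treatment at 37 °C; Detection: ATP-based CellTiter-Glo luminescent readout; Read-out basis: viability percentage against median untreated-cell control; Controls: cell-only wells, no compound.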
bCat KO growth – beta-catenin-lacking colon tumor cell growth suppression. HCT116 beta-catenin knockout viability, CellTiter-Glo, 60 h; hits give low values. viability, % at 10 µM. 140,000 compounds, 1.5% hits. AID 818;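 active means viability at or under a set limit, the compound median less 4 SD, cut at about 6% in these data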;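 further: 0% = Hyamine 1622 control at 20 µM and 100% = untreated cell control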
PTEN del growth – growth suppressors of cells with PTEN tumor suppressor deletion; HCT116 PTEN-null viability, CellTiter-Glo, 60 h; hits give low values; AID 827; viability, % at 10 µM; 140,000 compounds, 1.2% hits;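 active means viability at or below a set limit, 4 SD under the median of all tested compounds, cut at about 3.7% in these data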;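 further: PTEN knockout HCT116 line with beta catenin targeted HCT116 as companion control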
HUVEC prolif 384 – human endothelial cell proliferation inhibition; HUVEC proliferation, CellTiter-Glo luminescence, 72 h; hits give low values; viability, % at 10 µM (by protocol); 86,000 compounds, 1.1% hits;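 active means viability at or below 30%; inactive means viability above 30%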;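 further: 100% = median luminescence of DMSO-only cell control wells on each plate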
H69AR inhibit – blocks growth of human H69AR lung tumor cells | 85,000 compounds, 6% hits | viability, % at 10 µM | H69AR lung tumor viability, ATP luminescence, 72 h; hits give low values | AID 598;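 active means viability at or below 40%; inactive means viability above 40%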;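 further: multidrug resistant small cell line overexpressing MRP-1 efflux transporter; 100% = mean luminescence of untreated control wells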
* hit, by the source's call; / = no result given. The entries come from a sample that favours hits as a whole.

SMILES	Lung fibro prol	bCat KO growth	PTEN del growth	HUVEC prolif 384	H69AR inhibit
O=C(Cc1nn[nH]n1)c1ccccc1O	/	92	104	/	/
Cc1ccc(S(=O)(=O)ON2C(=O)c3ccccc3C2=O)c(C)c1	/	86	93	/	/
CCS(=O)(=O)CCSC(=N)N	94	72	76	88	90
CCCc1nc(SCC(=O)NCc2ccc3c(c2)OCO3)c2c(=O)n(C)c(=O)n(C)c2n1	102	/	/	50	13*
Cn1c(C(=O)N2CCN(c3ccc(Cl)cc3)CC2)cc2c(=O)[nH]c3ccccc3c21	102	23	45	74	34*
O=C(/C=C/c1ccccc1)/C=C/c1ccccc1	/	0.8*	0.7*	/	/
CC(=O)CS(=O)(=O)c1ccc(Oc2ccc(S(=O)(=O)CC(C)=O)cc2)cc1	99	93	93	104	86
Cc1cc2nc(C)n(CCCNC(=O)Nc3ccc(C#N)cc3)c2cc1C	101	86	83	90	87
CCC1CCCCN1C(=O)CSc1nc2c([nH]c3ccccc32)c(=O)n1C (stereo not drawn)	105	88	76	85	34*
COC(=O)c1sc(-c2ccccc2)cc1NC(=O)c1ccc(OC)cc1	/	3.1*	6	/	/
COc1ccc(NS(=O)(=O)c2cc(C)ccc2C)cc1	78	8	11	62	13*
CCCSc1nsc(SCCC)c1C#N	94	97	101	90	94
Cc1ccc(S(=O)(=O)c2c(C)nn(C(C)(C)C)c2OC(=O)C(C)(C)C)cc1	96	75	96	89	95
CCOc1ccccc1C1CC(=O)Nc2cc3c(cc21)OCCO3 (stereo not drawn)	61	17	16	51	30*
CCOC(=O)N1CCC(NC(=O)c2cc(C(=O)NC3CCCC3)ccc2CO)CC1	88	90	93	113	102
CCOC(=O)C1C(=O)C=C(/C=C/c2ccc(N(C)C)cc2)CC1c1ccccc1 (stereo not drawn)	/	95	98	/	/
COC(=O)CSc1nc(N)c2c3c(sc2n1)CCCC3	96	103	97	86	106
Brc1ccc(C2=CC(c3cccs3)n3ncnc3N2)cc1 (stereo not drawn)	92	44	42	88	81
Fc1ccc(Br)cc1C1C=C(c2ccc(Br)s2)Nc2ncnn21 (stereo not drawn)	56	90	88	52	29*
[O-][n+]1onc2c1CCc1nnccc1-2	101	65	80	105	63
CC(C)(C)c1nnc(NC(=O)Cc2ccc(Br)cc2)s1	/	97	97	/	/
COn1c(SC2CCCCC2)nc2ccccc2c1=O	94	96	83	90	89
O=C(Oc1ccccc1-c1nnco1)c1ccc(Cl)cc1	34*	55	88	98	43
COc1ccc(C2C(C(=O)c3ccccc3)=C(C)Nc3nc4ccccc4n32)c(OC)c1 (stereo not drawn)	/	63	53	/	/
Cc1cc(C)c2c(c1)/C(=C/C(=O)c1ccc(Br)s1)C(=O)N2	15*	1.8*	1.8*	7.1*	1.8*
SMILES	Lung fibro prol	bCat KO growth	PTEN del growth	HUVEC prolif 384	H69AR inhibit
CN(c1ccccc1)c1cc(=O)[nH]c(=O)[nH]1	/	113	99	/	/
CCCCCCCn1c(=N)n(CC(=O)c2ccco2)c2ccccc21	65	4.7*	2.0*	43	24*
CCOC(=O)c1c(CSc2ccc(C)cc2)oc2ccc(O)cc12	/	78	70	/	/
COc1ccc(Br)cc1CNC(C)c1ccccc1 (stereo not drawn)	/	74	74	/	/
CC1CCc2sc(C(=O)N/N=C/c3ccc([N+](=O)[O-])cc3)cc2C1 (stereo not drawn)	/	87	94	/	/
CCN1CCCC1CNC(=O)c1cc2c(-c3cccc(OC)c3)nn(C)c2s1 (stereo not drawn)	70	2.6*	4	47	60
COc1ccccc1NC(c1cccnc1)c1ccc2cccnc2c1O (stereo not drawn)	/	49	49	/	/
S=C(Nc1ccc(Cl)c(Cl)c1)NC1CCCCC1	/	8	5	/	/
Cc1nnc(NC(=O)c2ccc(S(=O)(=O)N3CCCCCC3)cc2)o1	98	56	78	86	59
CCOc1ccccc1N1CCN(C(=O)C2c3ccccc3Oc3ccccc32)CC1	68	15	14	56	19*
COc1ccc(-c2nn(-c3ccccc3)cc2C(=O)Nc2nccs2)cc1	103	72	60	75	23*
CC1CN(c2nc(-c3ccc(Br)cc3)nnc2-c2ccccc2)CC(C)N1 (stereo not drawn)	/	0.9*	1.0*	/	/
Nc1nonc1-c1nc2ccccc2n1CC(=O)NC1CCCC1	99	87	91	96	87
